# The EternaBench riboswitch data
# How the values were obtained:
# MS2 coat protein [1] = experiment: apparent Kd, MS2 coat protein; higher = weaker binding; RNA-MaP array
# In short: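 Designed RNAs were produced on an Illumina sequencing chip by transcription of sequenced DNA templates. Binding to fluorescently labeled MS2 coat protein (1.5 nM to 3 μM) was measured at room temperature with or without input ligand. The apparent Kd is the median of per-cluster binding-curve fits. Designs were excluded when measured on fewer than 10 clusters.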
# MS2 coat protein [2] = experiment: apparent Kd, MS2 coat protein; higher = weaker binding; RNA-MaP array; FMN 200 µM where present
# In short: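 Each design was made on Illumina sequencing-chip clusters by stalled E. coli RNA polymerase and titrated with SNAP-549-labelled MS2 coat protein from 0.7 or 1.5 nM, doubling to 3 µM, in the absence and then the presence of constant ligand. The buffer was 100 mM Tris-HCl pH 7.5, 80 mM KCl, 4 mM MgCl2, BSA, DTT, yeast tRNA and Tween-20. The apparent Kd is the median of filtered per-cluster fits of binding curves, with green signal normalised to red-channel RNA signal and control-cluster median Fmax.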
# [3] = designed as: OFF switch for flavin mononucleotide, no ligand
# [4] = ligand present: flavin mononucleotide, designed as: OFF switch for flavin mononucleotide
# [5] = designed as: ON switch for flavin mononucleotide, no ligand
# [6] = ligand present: flavin mononucleotide, designed as: ON switch for flavin mononucleotide
Sequence,apparent Kd (MS2 coat protein [2]; [3]) [nM],apparent Kd (MS2 coat protein [2]; [4]) [nM],further results
GCUCGAGGGCAAGGAUAUAGGGAGAAACAACGCCUAGAAGGUGCACACAUGAGGAUCACCCAUGUUUCUCUAUGACGGAUCAUC,,,apparent Kd (MS2 coat protein [1]; [3]): 18.1 nM; apparent Kd (MS2 coat protein [1]; [4]): 17.3 nM
GGUUUUUCUGUUAGGAUAUUUCAUGACAGGCGAUGAAAGAAGGAACAUGAGGAUCACCCAUGUGUUUGAGAUAA,,,apparent Kd (MS2 coat protein [1]; [3]): 9.57 nM; apparent Kd (MS2 coat protein [1]; [4]): 10.6 nM
UCUAACAUGAGGAUCACCCAUGUACCGUCCCGAGGACCGGUACGGCCGCCACUCGUCUUGCUAAAACUGAAGUGAUCACAAGCCU,,,"apparent Kd (MS2 coat protein [1]; designed as: ON switch for tryptophan, no ligand): 20.2 nM; apparent Kd (MS2 coat protein [1]; ligand present: tryptophan, designed as: ON switch for tryptophan): 30.8 nM"
CCAGAUUUAGGAUAUACAUGAGGAUCACCCAUGUGGGAUUUAGUGCGGUUUAUGCAACGUAGAAGGAAAUCAGG,,,apparent Kd (MS2 coat protein [1]; [3]): 31.6 nM; apparent Kd (MS2 coat protein [1]; [4]): 71.4 nM
UCACUGUUAGGAUAUCUCAUAGCAGUAGGUCAGCUAUUUUGAGAGAAGGAACAUGAGGAUCACCCAUGUAAAUA,,,apparent Kd (MS2 coat protein [1]; [3]): 19.6 nM; apparent Kd (MS2 coat protein [1]; [4]): 84.7 nM
AGAAUGACAAAAUUGCAACAUGAGGAUCACCCAUGUGAUACAAGAAGGACAAACCGCUCAAGAGUGUAGGAUAUUGUGGAAAUC,,,apparent Kd (MS2 coat protein [1]; [5]): 25.6 nM; apparent Kd (MS2 coat protein [1]; [6]): 19.6 nM
UCUCUUAAAGCAGGAUAUGAAAUCCACCAGGAAUCAGAAGGGCUCAACGUUACAUGAGGAUCACCCAUGUCCCUUAUGACAAUA,,,apparent Kd (MS2 coat protein [1]; [3]): 7.83 nM; apparent Kd (MS2 coat protein [1]; [4]): 9.35 nM
UGAAAUUUGGAGAAGGGACGCACGUGGUAGUGGCUACAUGAGGAUCACCCAUGUUAAUUGAUCAGUCAGGAUAUCCGGUUGUUC,,,apparent Kd (MS2 coat protein [1]; [3]): 18.1 nM; apparent Kd (MS2 coat protein [1]; [4]): 22.1 nM
UGUUACAUGAGGAUCACCCAUGUCAGAUGGUCUGGCUAUUACAGAAGGAAUAAAGAACGUCGAGAUUAGGAUAUGUGUAGAUGA,,,apparent Kd (MS2 coat protein [1]; [5]): 40.9 nM; apparent Kd (MS2 coat protein [1]; [6]): 31.8 nM
UCUCAUAUGGAAGGAUAUCAUACCUUGUCGAGAUGAGAAGGUCCGUAUGGACAUAACAUGAGGAUCACCCAUGUUUCUUGUGUU,,,apparent Kd (MS2 coat protein [1]; [5]): 188 nM; apparent Kd (MS2 coat protein [1]; [6]): 128 nM
AAUCGCCGUAAGAAGGCCACAUAAACAUGAGGAUCACCCAUGUACAGGCGACCUUUAUAUAAUGUGGAGGAUAUUAACUGCUUC,,,apparent Kd (MS2 coat protein [1]; [3]): 36.2 nM; apparent Kd (MS2 coat protein [1]; [4]): 90.5 nM
AGACAAAAGGAGAAGGAGGUAAAGAUAUAAAGGUGAAGUAAUGGACAUGAGGAUCACCCAUGUACCUAGGAUAUCCAGGGCGAU,,,apparent Kd (MS2 coat protein [1]; [3]): 26.8 nM; apparent Kd (MS2 coat protein [1]; [4]): 33.6 nM
GGGACACAUGAGGAUCACCCAUGUUGAUGACUUUGAGGAUAUUAGCAAAUUCUGGUCCGCUAAGAAGGCAAGGAAG,,,apparent Kd (MS2 coat protein [1]; [5]): 18.8 nM; apparent Kd (MS2 coat protein [1]; [6]): 9.82 nM
AAAUACCAAGGAUAUACAUGAGGAUCACCCAUGUACAAACCCGUGGAACGGAUCUUUGGUAGAAGGUGGACAUA,13.9,11.9,
UACAAUCUAUCUGAGGAUAUCAUGCAUUACACAUGAGGAUCACCCAUGUGCAGGAAAACUGCAUAUGAGAAGGCAGAUAGAUUGU,,,apparent Kd (MS2 coat protein [2]; [5]): 561 nM; apparent Kd (MS2 coat protein [2]; [6]): 23.8 nM
AAGUGUCCUAAGGAUAUCGAAGCUAUCGGCUGCCGAGAAGGUAGGACAUGAGGAUCACCCAUGUACCGUGAGCC,68.1,29.8,
AAUUGACACGUAGGAUAUCGAACUAUUUUAACACGAGAAGGACGUACAUGAGGAUCACCCAUGUUUAAUGGUGUAGAUAAGUUG,70.9,188,
AGAAACUACGAGAAGGACAUGUGGUCCUUCAGUUACAUGAGGAUCACCCAUGUAGGAUAUCGUAGUUUCAGGAUCGUGAGAUCA,40.8,12.3,
CGCAAGUAUACAUGAGGAUCACCCAUGUAAGAUAGGGUAAUCAGAAGGUACAAUUAGAGAUAGAGUAAGGAUAUGAAAUUUGCG,,,apparent Kd (MS2 coat protein [2]; [5]): 358 nM; apparent Kd (MS2 coat protein [2]; [6]): 94.5 nM
AUCUACCUAGGAUAUACAUGAGGAUCACCCAUGUACAGUUUCAUCUAGGGAUACUCACGUAGAAGGAGGUAGAU,36.6,21.5,
CCAAACUGAGGAUAUACAUGAGGAUCACCCAUGUGCCCGCGGUCAUAUGUAGCCUAGUGUAGAAGGCAGAAAAC,75.5,25,
UUUUCGAACCGAGGAUAUCCUUAUAAGAAACAUGAGGAUCACCCAUGUAAAGGGAAUUAUUUGUAGGAGAAGGCGGAUUUUGUU,,,apparent Kd (MS2 coat protein [2]; [5]): 44.4 nM; apparent Kd (MS2 coat protein [2]; [6]): 29.9 nM
GCGAUAUUGUAAGGAUAUACUCUGUGAUGAAGAGUAGAAGGUACUUACAUGAGGAUCACCCAUGUUUAACGAGAUACUAAUCGC,,,apparent Kd (MS2 coat protein [2]; [5]): 16.6 nM; apparent Kd (MS2 coat protein [2]; [6]): 13.1 nM
GGAGCCGGCACUGAGGAUAUUCAUAUUAAAACAUGAGGAUCACCCAUGUAGGCCAGAAGGCCUUGGGAGAAGGCAGGUCGGCUCG,,,apparent Kd (MS2 coat protein [2]; [5]): 423 nM; apparent Kd (MS2 coat protein [2]; [6]): 27.9 nM
GCAUUGAUAACAGGAUAUAUGUUUCCUACAUGAGGAUCACCCAUGUAGGUGAUCAGCCGAGAAAAGUAGAAGGGUUAUCAAUGC,,,apparent Kd (MS2 coat protein [2]; [5]): 16.7 nM; apparent Kd (MS2 coat protein [2]; [6]): 15.4 nM
ACUAAUUAGUGAGGAUAUACAUAAUUUAUAACUGUAGAAGGCACAAACCUCAAGACAUGAGGAUCACCCAUGUGGUAUAUAGAU,169,388,
GGGUACAUCGGAGGAUAUCAUGUAAAUACAUGAGGAUCACCCAUGUCGAUGGAGACAUUGGAGAUUGAGAAGGCCGAUGUACCG,,,apparent Kd (MS2 coat protein [2]; [5]): 156 nM; apparent Kd (MS2 coat protein [2]; [6]): 219 nM

Sequence,apparent Kd (MS2 coat protein [2]; [3]) [nM],apparent Kd (MS2 coat protein [2]; [4]) [nM],further results
AGUUAAUAUCGAGGAUAUGUCUAGACACAUGAGGAUCACCCAUGUAUGUGUAUAGAAGGCGAUAUUAACAGCAUGUUACAUGCC,,,apparent Kd (MS2 coat protein [2]; [5]): 37.2 nM; apparent Kd (MS2 coat protein [2]; [6]): 15.6 nM
GACUGAUUGUAGAAGGUACUUAAUACUCAUGUAACAUGAGGAUCACCCAUGUAUCACCCAUAUUGUAAGGAUAUACAUAUCUCA,,,apparent Kd (MS2 coat protein [2]; [5]): 337 nM; apparent Kd (MS2 coat protein [2]; [6]): 167 nM
GUGGUCAGACAUGAGGAUCACCCAUGUGGAAUAAAUAACGGACAGGAUAUCGAAUAUAGGAUAUACGAGAAGGGUUGAUUGGUG,,,apparent Kd (MS2 coat protein [2]; [5]): 83.7 nM; apparent Kd (MS2 coat protein [2]; [6]): 106 nM
UUAGAUUAUUGAGGAUAUGGAUCUUAUUAUUAACCAGAAGGCAAACUCAACAUGAGGAUCACCCAUGUAUAAAGGGUAUUAGUU,89.5,83.4,
UCAGGCUUCGAGAAGGACAUGAGGAUCACCCAUGUUAAUUAGAAGCAGCCGUGAGGCUGCAUCAUGUAGGAUAUCGGAGUCUGC,7.16,24.8,
AUUAUAUAGAAAGGAUAUAGAAUAUUAUUUUAACAUGAGGAUCACCCAUGUAACCUUAUGUGUAGCUAGAAGGUUCAUUUAUUA,61.8,78.1,
UUAAAUCAUGUAGGAUAUGCGUGGAGAAACUAUGCAGAAGGACAUGAGGAUCACCCAUGUGCUUCCGUCUGCGUACAGAUGGUA,26.3,156,
AUUUAUGGCCAGAAGGACAUGAGGAUCACCCAUGUAGGAUAUGGACGAUUUUGCUCGGCGGUUCGUUAAGAAAGCACCGGUGGU,,,apparent Kd (MS2 coat protein [2]; [5]): 16.5 nM; apparent Kd (MS2 coat protein [2]; [6]): 7.39 nM
UUUCCCUGUGUGAGGAUAUACUUGUUUGGGUUUUUGUAGAAGGCACAUGAGGAUCACCCAUGUACUCUGUCCUG,25.3,30.6,
UAAUUGUGAGGAUAUUCGUAGUUCACGGAGACGUGAAUUACGGAGAAGGCACAUGAGGAUCACCCAUGUUCCUU,17.8,84.8,
CGCCAUUUAACAACGGCGCGGUCGAGAAGGGUACAUGAGGAUCACCCAUGUCACGUUCCUCCUGUACAGGAUAUCGUACGGGUA,67,146,
CCUCGUUGGGAGGAUAUCCUUUUGGUUGGAGGAGGAGAAGGCUCGACAUGAGGAUCACCCAUGUGGGAUUUCCC,62.4,194,
UCGUGCCGGGUUACGAUCGACCCACAUGAGGAUCACCCAUGUAGAAGGACCAGCGUCGGCCCUUGGUAGGAUAUACAUGAAAUC,106,135,
AGUACUCAAAGAGUACGCAUACGCACAUGAGGAUCACCCAUGUAGGAUAUGCUACUCAAAGAGUAGUAGAAGGACAUAUACCUC,4.31,4.46,
UCUGCUCGAGGAUAUACAUGAGGAUCACCCAUGUAACCCAGAAGCAUGGCCUCAGGAUGUAGAAGGCGACGCUA,17.3,37.5,
ACCAUUUACUAAUCCUCUAUACAUGAGGAUCACCCAUGUUAAGAGGAUAUCAUCGUUCGCCGCGUUGAGAAGGCUUAGCAUUCG,14.8,23.1,
ACAUAGUUAGGAUAUGCUGCUCGUCACUUGCGUGAUGAGUAGCAGAAGGAACAUGAGGAUCACCCAUGUAAAGA,29.9,29.5,
AACUAGUCAGGAUAUACGAACAUGUCAAAAAACAUAAAGGGACAUGAGGAUCACCCAUGUAGAAGGGACUAGCA,177,666,
GCUGACGAUGUAGGAUAUCUCGACGAUAAGUCGAGAGAAGGACAUGAGGAUCACCCAUGUAAAAUCCCGUCAGCGAGGAAACUC,16.4,23.1,
UUGAAGAUAGGAUAUACGAGGAGAGGAGAGAGAAGGUGAGGACAUGAGGAUCACCCAUGUAGAAGGAUCAGGAA,81.5,62.5,
GCCUCAGAAUUAAUUGUGAGAGGCAGAAGGCUAUAUCUCGUGGUAAACAUGAGGAUCACCCAUGUAGAGGAUAUGCUAUUACAG,8.25,9.99,
GGACGGAAAGUGAGGAUAUGCUCUACCUCGGUAGAGCAGAAGGCACAUGAGGAUCACCCAUGUGAUAACUGUUC,19.1,93,
AUCAUCUUGUCAGGAUAUGCGUGUCAACGAAAGUAGACAAUCUUGAUAACAUGAGGAUCACCCAUGUAGAAGGGACGAGAUGAU,21,21.9,
CCGGGAAUAUUAAAUACCUCAACAUGAGGAUCACCCAUGUUGCAGGAUAUCAAUGAGUUGGAAAAUGAGAAGGGCAGCGGGAGA,5.81,7.34,
GGUCCGCACUAGAAGGGUGACAUGAGGAUCACCCAUGUGCACUUCCGCUCUUAGCGGAAAGUGCCACAGGAUAUAGUGUGGAUU,,,apparent Kd (MS2 coat protein [2]; [5]): 80.6 nM; apparent Kd (MS2 coat protein [2]; [6]): 20.3 nM
CAGUACUGAGGAUAUACAUGAGGAUCACCCAUGUGUUCCUGCUAGGAAACUAGCAAAAGUAGAAGGCAGUACUG,25.2,532,
